From ChEMBL document CHEMBL3769404, “Novobiocin Analogues That Inhibit the MAPK Pathway” (J Med Chem, 2016)
Calls of active or inactive are those of the source. The calls are words filed in the database; no cut-off is given here.

Tests used:
A549 [1] = assay: Cytotoxicity against human A549 cells assessed as cell growth inhibition after 72 hrs by MTS assay; format: functional, cell-based; settings: A549, 72 h
Outline: (§1)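 Cells grown to confluence, seeded at 2000 cells/well and left overnight to attach. Compound added across a concentration range in DMSO (1% final), then 72 h at 37 °C, 5% CO2. Growth read by MTS/PMS relative to 1% DMSO wells (100% growth). IC50 taken from two separate experiments, each in triplicate.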

[2] = target: T1, Heat shock protein HSP90 (Homo sapiens) (UniProt P07900+P08238); assay: Inhibition of Hsp90 in human A549 cells assessed as decrease in Her2 levels at five times IC50 value after 24 hrs by Western blot analysis; format: cell-based
Outline: (§2)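 MPER lysates with protease/phosphatase inhibitors. 15 µg protein per lane on reducing 10% SDS gels, transferred to PVDF, immunoblotted, HRP chemiluminescent detection.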

[3] = target: T1, Heat shock protein HSP90 (Homo sapiens); assay: Inhibition of Hsp90 in human A549 cells assessed as decrease in EGFR levels at five times IC50 value after 24 hrs by Western blot analysis; format: cell-based; outline: as §2
[4] = target: T1, Heat shock protein HSP90 (Homo sapiens); assay: Inhibition of Hsp90 in human A549 cells assessed as decrease in c-Raf levels at five times IC50 value after 24 hrs by Western blot analysis; format: cell-based; outline: as §2
[5] = target: T2, B-raf/RAF proto-oncogene serine/threonine-protein kinase (Homo sapiens) (UniProt P04049+P15056); assay: Inhibition of B-Raf/C-Raf in human A549 cells assessed as decrease in phosphorylated MEK levels at five times IC50 value after 12 hrs by Western blot analysis; format: cell-based
T2 sequence (P04049 whole entry, looked up): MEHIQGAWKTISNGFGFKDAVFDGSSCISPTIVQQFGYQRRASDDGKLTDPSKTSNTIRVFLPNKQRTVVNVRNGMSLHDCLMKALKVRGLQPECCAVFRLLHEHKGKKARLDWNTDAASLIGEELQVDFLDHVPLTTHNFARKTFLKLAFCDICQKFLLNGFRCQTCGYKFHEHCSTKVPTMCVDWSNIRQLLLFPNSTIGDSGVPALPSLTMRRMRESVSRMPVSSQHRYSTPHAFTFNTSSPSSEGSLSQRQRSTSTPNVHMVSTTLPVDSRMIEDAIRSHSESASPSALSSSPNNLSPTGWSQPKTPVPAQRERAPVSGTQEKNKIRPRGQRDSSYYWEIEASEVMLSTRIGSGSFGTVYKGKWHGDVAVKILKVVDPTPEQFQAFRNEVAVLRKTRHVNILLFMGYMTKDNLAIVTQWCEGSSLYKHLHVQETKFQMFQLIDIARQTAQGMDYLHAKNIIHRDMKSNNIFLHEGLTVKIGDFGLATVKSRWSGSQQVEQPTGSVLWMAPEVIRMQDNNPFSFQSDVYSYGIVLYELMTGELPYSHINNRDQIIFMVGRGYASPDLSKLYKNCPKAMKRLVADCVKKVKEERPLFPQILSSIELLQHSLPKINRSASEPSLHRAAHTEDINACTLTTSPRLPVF
T2 sequence (P15056 whole entry, looked up): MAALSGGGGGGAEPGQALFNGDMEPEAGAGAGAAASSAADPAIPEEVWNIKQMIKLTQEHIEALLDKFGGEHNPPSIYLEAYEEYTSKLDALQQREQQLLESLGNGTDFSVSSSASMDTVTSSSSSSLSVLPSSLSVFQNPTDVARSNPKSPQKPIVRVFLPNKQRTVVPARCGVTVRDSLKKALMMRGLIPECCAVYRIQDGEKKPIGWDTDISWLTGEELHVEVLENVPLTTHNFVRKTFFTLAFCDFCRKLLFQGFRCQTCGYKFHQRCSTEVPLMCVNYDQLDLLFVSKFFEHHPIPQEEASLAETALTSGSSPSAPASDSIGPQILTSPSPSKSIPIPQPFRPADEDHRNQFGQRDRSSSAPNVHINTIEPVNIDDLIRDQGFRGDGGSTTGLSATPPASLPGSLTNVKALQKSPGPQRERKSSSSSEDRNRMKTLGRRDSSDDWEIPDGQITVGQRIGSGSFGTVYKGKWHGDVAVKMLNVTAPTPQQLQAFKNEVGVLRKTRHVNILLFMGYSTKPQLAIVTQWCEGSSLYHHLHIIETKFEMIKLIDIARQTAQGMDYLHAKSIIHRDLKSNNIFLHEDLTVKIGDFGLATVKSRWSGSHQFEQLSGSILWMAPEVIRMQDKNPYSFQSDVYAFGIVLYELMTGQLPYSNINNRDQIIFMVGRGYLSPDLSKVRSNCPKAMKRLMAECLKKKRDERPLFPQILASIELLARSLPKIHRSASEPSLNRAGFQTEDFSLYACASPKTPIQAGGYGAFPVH

[6] = target: T2, B-raf/RAF proto-oncogene serine/threonine-protein kinase (Homo sapiens); assay: Inhibition of B-Raf/C-Raf in human A549 cells assessed as decrease in phosphorylated ERK levels at five times IC50 value after 12 hrs by Western blot analysis; format: cell-based
[7] = target: T2, B-raf/RAF proto-oncogene serine/threonine-protein kinase (Homo sapiens); assay: Inhibition of B-Raf/C-Raf in human A549 cells assessed as effect on phosphorylated MEK levels at five times IC50 value after 24 hrs by Western blot analysis; format: cell-based; outline: as §2
[8] = target: T2, B-raf/RAF proto-oncogene serine/threonine-protein kinase (Homo sapiens); assay: Inhibition of B-Raf/C-Raf in human A549 cells assessed as effect on phosphorylated ERK levels at five times IC50 value after 24 hrs by Western blot analysis; format: cell-based; outline: as §2
A549 [9] = assay: Effect on B-Raf level in human A549 cells at five times IC50 value after 12 to 24 hrs by Western blot analysis; format: ADME, cell-based; outline: as §2
MCF7 [10] = assay: Cytotoxicity against human MCF7 cells assessed as cell growth inhibition after 72 hrs by MTS assay; format: functional, cell-based; settings: MCF7, 72 h; outline: as §1
MRC5 = assay: Cytotoxicity against human MRC5 cells assessed as cell growth inhibition after 72 hrs by MTS assay; format: cell-based; settings: MRC5, 72 h; outline: as §1
[11] = target: T1, Heat shock protein HSP90 (Homo sapiens); assay: Inhibition of Hsp90 in human MCF7 cells assessed as decrease in EGFR levels at five times IC50 value after 12 hrs by Western blot analysis; format: cell-based
Outline: (§3)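 MPER lysates. 15 µg protein per lane, reducing 10% SDS-PAGE, PVDF transfer, immunoblot for EGFR, Her2, C-Raf and Hsp90, chemiluminescent detection.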

[12] = target: T1, Heat shock protein HSP90 (Homo sapiens); assay: Inhibition of Hsp90 in human MCF7 cells assessed as decrease in Her2 levels at five times IC50 value after 12 hrs by Western blot analysis; format: cell-based; outline: as §3
[13] = target: T1, Heat shock protein HSP90 (Homo sapiens); assay: Inhibition of Hsp90 in human MCF7 cells assessed as decrease in C-Raf levels at five times IC50 value after 12 hrs by Western blot analysis; format: cell-based; outline: as §3
[14] = target: T1, Heat shock protein HSP90 (Homo sapiens); assay: Inhibition of Hsp90 in human A549 cells assessed as decrease in EGFR levels at five times IC50 value after 12 hrs by Western blot analysis; format: cell-based
[15] = target: T1, Heat shock protein HSP90 (Homo sapiens); assay: Inhibition of Hsp90 in human A549 cells assessed as decrease in Her2 levels at five times IC50 value after 12 hrs by Western blot analysis; format: cell-based
[16] = target: T1, Heat shock protein HSP90 (Homo sapiens); assay: Inhibition of Hsp90 in human A549 cells assessed as decrease in C-Raf levels at five times IC50 value after 12 hrs by Western blot analysis; format: cell-based
MCF7 [17] = assay: Effect on Hsp90 expression in human MCF7 cells at 0.5 to 5 times IC50 value after 12 hrs by western blot analysis; format: ADME, cell-based; settings: mcf7, 12 h; outline: as §3
[18] = target: T1, Heat shock protein HSP90 (Homo sapiens); assay: Inhibition of Hsp90 in human MCF7 cells assessed as effect on EGFR protein degradation at 0.5 to 5 times IC50 value after 12 hrs by western blot analysis; format: cell-based; outline: as §3
[19] = target: T1, Heat shock protein HSP90 (Homo sapiens); assay: Inhibition of Hsp90 in human MCF7 cells assessed as effect on Her2 protein degradation at 0.5 to 5 times IC50 value after 12 hrs by western blot analysis; format: cell-based; outline: as §3
[20] = target: T1, Heat shock protein HSP90 (Homo sapiens); assay: Inhibition of Hsp90 in human MCF7 cells assessed as effect on c-Raf protein degradation at 0.5 to 5 times IC50 value after 12 hrs by western blot analysis; format: cell-based; outline: as §3
[21] = target: T1, Heat shock protein HSP90 (Homo sapiens); assay: Inhibition of Hsp90 in human A549 cells assessed as effect on EGFR protein degradation at 0.5 to 5 times IC50 value after 12 hrs by western blot analysis; format: cell-based; outline: as §3
[22] = target: T1, Heat shock protein HSP90 (Homo sapiens); assay: Inhibition of Hsp90 in human A549 cells assessed as effect on Her2 protein degradation at 0.5 to 5 times IC50 value after 12 hrs by western blot analysis; format: cell-based; outline: as §3
[23] = target: T1, Heat shock protein HSP90 (Homo sapiens); assay: Inhibition of Hsp90 in human A549 cells assessed as effect on c-Raf protein degradation at 0.5 to 5 times IC50 value after 12 hrs by western blot analysis; format: cell-based; outline: as §3
[24] = target: T1, Heat shock protein HSP90 (Homo sapiens); assay: Inhibition of Hsp90 in human PC3MM2 cells upto 100 uM by luciferase refolding assay; format: cell-based
Outline: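 Luciferase-expressing PC3-MM2 cells heat-denatured at 50 °C for 8–12 min until luminescence fell to 1% of initial. 60,000 cells/100 µL added to compound (0–100 µM, 1% DMSO final) and left 1 h to recover. Luciferin/ATP/CoA reagent then added and luminescence read at once. Refolding expressed relative to 1% DMSO wells; triplicate points fitted to dose-response curves.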

[25] = target: T2, B-raf/RAF proto-oncogene serine/threonine-protein kinase (Homo sapiens); assay: Inhibition of B-Raf/C-Raf in human A549 cells assessed as decrease in phosphorylated MEK levels at five times IC50 value by Western blot analysis; format: cell-based; settings: TDE = time-dependent effect
[26] = target: T2, B-raf/RAF proto-oncogene serine/threonine-protein kinase (Homo sapiens); assay: Inhibition of B-Raf/C-Raf in human A549 cells assessed as decrease in phosphorylated ERK levels at five times IC50 value by Western blot analysis; format: cell-based; settings: TDE = time-dependent effect
[27] = target: T1, Heat shock protein HSP90 (Homo sapiens); assay: Inhibition of Hsp90 in human A549 cells assessed as effect on EGFR levels at five times IC50 value after 2 to 12 hrs by Western blot analysis; format: cell-based
Outline: (§4)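 Lysed in MPER with protease/phosphatase inhibitors, clarified at 14,000g. 15 µg protein per lane run on reducing 10% gels, transferred to PVDF, immunoblotted, detected by HRP chemiluminescence.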

[28] = target: T1, Heat shock protein HSP90 (Homo sapiens); assay: Inhibition of Hsp90 in human A549 cells assessed as decrease in C-Raf levels at five times IC50 value after 2 to 12 hrs by Western blot analysis; format: cell-based; outline: as §4
[29] = target: T2, B-raf/RAF proto-oncogene serine/threonine-protein kinase (Homo sapiens); assay: Inhibition of B-Raf/C-Raf in human A549 cells assessed as decrease in phosphorylated MEK levels after 12 hrs by Western blot analysis; format: cell-based
[30] = target: T2, B-raf/RAF proto-oncogene serine/threonine-protein kinase (Homo sapiens); assay: Inhibition of B-Raf/C-Raf in human A549 cells assessed as decrease in phosphorylated ERK levels after 12 hrs by Western blot analysis; format: cell-based
A549 [31] = assay: Inhibition of PI3K activity in human A549 cells assessed as effect on phosphorylated Akt level at five times IC50 value after 2 to 12 hrs by Western blot analysis; format: cell-based; outline: as §4
A549 [32] = assay: Effect of total Akt levels in human A549 cells at five times IC50 value after 2 to 12 hrs by Western blot analysis; format: ADME, cell-based; outline: as §4
[33] = target: T2, B-raf/RAF proto-oncogene serine/threonine-protein kinase (Homo sapiens); assay: Inhibition of B-Raf/C-Raf heterodimerization in human A549 cells at five times IC50 value after 24 hrs by SDS-PAGE/Western blot analysis; format: cell-based
Outline: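 Lysed in 0.1% NP40, 50 mM Tris pH 7.5, 150 mM NaCl with inhibitors. 500 µg protein incubated with B-Raf antibody overnight at 4 °C, captured on Protein G beads for 3 h at 4 °C, washed, eluted, then SDS-PAGE and immunoblot for c-Raf.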

A549 [34] = assay: Effect on total Erk level in human A549 cells at five times IC50 value after 2 to 12 hrs by western blot analysis; format: ADME, cell-based; outline: as §4
A549 [35] = assay: Effect on total Mek level in human A549 cells at five times IC50 value after 2 to 12 hrs by western blot analysis; format: ADME, cell-based; outline: as §4
[36] = Cytotoxicity against human SKBR3 cells by MTS assay; settings: SK-BR-3

SMILES: Cc1c(OC2CCN(C)CC2)ccc2cc(NC(=O)Nc3cccc(-c4ccccc4)c3)c(=O)oc12
- IC50 (A549 [1]): 0.06 µM
- inhibition [2]: Active
- inhibition [3]: Active
- inhibition [4]: Active

SMILES: COc1cccc(-c2cccc(NC(=O)Nc3cc4ccc(OC5CCN(C)CC5)c(C)c4oc3=O)c2)c1
- IC50 (A549 [1]): 0.28 µM
- inhibition [5]: Active
- inhibition [6]: Active
- inhibition [7]: inactive
- inhibition [8]: inactive

SMILES: N#Cc1c(Oc2ccc(F)c(NC(=O)Cc3cccc(C(F)(F)F)c3)c2)ccc2nc(NC(=O)C3CC3)sc12
- IC50 (A549 [1]): 1.7 µM
- Activity (A549 [9]): Non-toxic

SMILES: Cc1c(OC2CCN(C)CC2)ccc2cc(NC(=O)Nc3ccccc3)c(=O)oc12
- IC50 (A549 [1]): 0.24 µM
- IC50 (MCF7 [10]): 0.77 µM
- IC50 (MRC5): 3.6 µM
- inhibition [11]: Active
- inhibition [12]: Active
- inhibition [13]: Active
- inhibition [14]: Active
- inhibition [15]: Active
- inhibition [16]: Active
- Activity (MCF7 [17]): Non-toxic

SMILES: COc1ccc(NC(=O)Nc2cc3ccc(OC4CCN(C)CC4)c(C)c3oc2=O)cc1-c1ccccc1
- IC50 (A549 [1]): 0.41 µM
- inhibition [5]: Active
- inhibition [6]: Active
- inhibition [7]: inactive
- inhibition [8]: inactive

SMILES: COc1cccc(-c2cc(NC(=O)Nc3cc4ccc(OC5CCN(C)CC5)c(C)c4oc3=O)ccc2OC)c1
- IC50 (A549 [1]): 0.15 µM
- IC50 (MCF7 [10]): 0.17 µM
- IC50 (MRC5): 4.3 µM
- inhibition [18]: inactive
- inhibition [19]: inactive
- inhibition [20]: inactive
- inhibition [21]: inactive
- inhibition [22]: inactive
- inhibition [23]: inactive
- inhibition [24]: inactive
- inhibition [25]: tde
- inhibition [26]: tde
- inhibition [27]: inactive
- inhibition [28]: inactive
- inhibition [29]: Dose-dependent effect
- inhibition [30]: Dose-dependent effect
- Activity (A549 [31]): inactive
- Activity (A549 [32]): Non-toxic
- inhibition [33]: Active
- Activity (A549 [34]): Non-toxic
- Activity (A549 [35]): Non-toxic

SMILES: CO[C@@H]1[C@@H](OC(N)=O)[C@@H](O)[C@H](Oc2ccc3c(O)c(NC(=O)c4ccc(O)c(CC=C(C)C)c4)c(=O)oc3c2C)OC1(C)C [NOVOBIOCIN]
- IC50 [36]: 700 µM

SMILES: CCCS(=O)(=O)Nc1ccc(F)c(C(=O)c2c[nH]c3ncc(-c4ccc(Cl)cc4)cc23)c1F [VEMURAFENIB]
- Activity (A549 [9]): Non-toxic
